Assay results published in ChEMBL document CHEMBL3751743, “Synthesis and anti-cancer screening of novel heterocyclic-(2H)-1,2,3-triazoles as potential anti-cancer agents” (Medchemcomm, 2015).

Key:
[1] = Cytotoxicity against human DU145 cells after 48 hrs by SRB assay; type: functional; conditions: DU-145, 48 h
Outline: (§1)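 NCI-60 five-dose screen: compounds dissolved in DMSO/H2O, tested at five 10-fold dilutions (10^-4 to 10^-8 M) for 48 h. Growth measured by sulforhodamine B optical density at time zero and after 48 h drug or vehicle exposure. Percentage growth calculated relative to control. GI50 is the molar concentration giving 50% reduction in net cell growth versus day-0 cell numbers.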

MCF7 = experiment: Cytotoxicity against human MCF7 cells after 48 hrs by SRB assay; type: functional; conditions: MCF7, 48 h; outline: as §1
MDA-MB-231 = experiment: Cytotoxicity against human MDA-MB-231 cells after 48 hrs by SRB assay; type: functional; conditions: MDA-MB-231, 48 h; outline: as §1
[2] = Cytotoxicity against human Hs 578T cells after 48 hrs by SRB assay; type: functional; outline: as §1
[3] = Cytotoxicity against human BT549 cells after 48 hrs by SRB assay; type: functional; conditions: BT-549, 48 h; outline: as §1
T47D = experiment: Cytotoxicity against human T47D cells after 48 hrs by SRB assay; type: functional
Outline: (§2)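 NCI-60 five-dose screen. Compounds dissolved in DMSO/H2O and tested at five 10-fold dilutions (10^-4 to 10^-8 M) for 48 h. Growth read by sulforhodamine B optical density at time zero and after 48 h of exposure to compound or vehicle. Percent growth calculated against control. GI50 is the molar concentration giving 50% reduction in net cell growth relative to cell number on day 0.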

MDA-MB-468 = experiment: Cytotoxicity against human MDA-MB-468 cells after 48 hrs by SRB assay; type: functional; conditions: MDA-MB-468, 48 h; outline: as §1
Tubulin = Tubulin (Sus scrofa, UniProt P02554+P02550); experiment: Inhibition of porcine brain tubulin polymerization by spectrophotometric analysis
Outline: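 Tubulin at 4 mg/mL in cold 80 mM PIPES pH 6.9 with 2 mM MgCl2, 0.5 mM EGTA, GTP and 10% glycerol. Compound (added as 10x stock in 50% DMSO) or DMSO was preincubated 2 min at 37 °C in a prewarmed plate. Cold tubulin was then added, and polymerization at 37 °C was followed by A340 over time. Dose-response, mean ± s.d., n=3.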

CCRF-CEM = experiment: Cytotoxicity against human CCRF-CEM cells after 48 hrs by SRB assay; type: functional; outline: as §1
[4] = Cytotoxicity against human HL-60(TB) cells after 48 hrs by SRB assay; type: functional; conditions: HL-60, 48 h; outline: as §1
K562 = experiment: Cytotoxicity against human K562 cells after 48 hrs by SRB assay; type: functional; conditions: K562, 48 h; outline: as §1
[5] = Cytotoxicity against human MOLT4 cells after 48 hrs by SRB assay; type: functional; conditions: MOLT-4, 48 h; outline: as §1
[6] = Cytotoxicity against human RPMI8226 cells after 48 hrs by SRB assay; type: functional; conditions: RPMI-8226, 48 h; outline: as §1
SR = experiment: Cytotoxicity against human SR cells after 48 hrs by SRB assay; type: functional; outline: as §1
A549 = experiment: Cytotoxicity against human A549 cells after 48 hrs by SRB assay; type: functional; conditions: A549, 48 h; outline: as §1
[7] = Cytotoxicity against human HOP92 cells after 48 hrs by SRB assay; type: functional; conditions: HOP-92, 48 h; outline: as §1
NCI-H226 = experiment: Cytotoxicity against human NCI-H226 cells after 48 hrs by SRB assay; type: functional; conditions: NCI-H226, 48 h; outline: as §1
NCI-H23 = experiment: Cytotoxicity against human NCI-H23 cells after 48 hrs by SRB assay; type: functional; conditions: NCI-H23, 48 h; outline: as §1
NCI-H460 = experiment: Cytotoxicity against human NCI-H460 cells after 48 hrs by SRB assay; type: functional; conditions: NCI-H460, 48 h; outline: as §1
NCI-H522 = experiment: Cytotoxicity against human NCI-H522 cells after 48 hrs by SRB assay; type: functional; conditions: NCI-H522, 48 h; outline: as §1
[8] = Cytotoxicity against human COLO205 cells after 48 hrs by SRB assay; type: functional; conditions: COLO 205, 48 h; outline: as §1
[9] = Cytotoxicity against human HCC2998 cells after 48 hrs by SRB assay; type: functional; conditions: HCC 2998, 48 h; outline: as §1
[10] = Cytotoxicity against human HCT116 cells after 48 hrs by SRB assay; type: functional; conditions: HCT-116, 48 h; outline: as §1
[11] = Cytotoxicity against human HCT15 cells after 48 hrs by SRB assay; type: functional; conditions: HCT-15, 48 h; outline: as §1
HT-29 = experiment: Cytotoxicity against human HT-29 cells after 48 hrs by SRB assay; type: functional; conditions: HT-29, 48 h; outline: as §1
KM12 = experiment: Cytotoxicity against human KM12 cells after 48 hrs by SRB assay; type: functional; conditions: KM12, 48 h; outline: as §1
[12] = Cytotoxicity against human SW620 cells after 48 hrs by SRB assay; type: functional; conditions: SW-620, 48 h; outline: as §1
[13] = Cytotoxicity against human SF268 cells after 48 hrs by SRB assay; type: functional; conditions: SF-268, 48 h; outline: as §1
[14] = Cytotoxicity against human SF295 cells after 48 hrs by SRB assay; type: functional; conditions: SF-295, 48 h; outline: as §1
[15] = Cytotoxicity against human SF539 cells after 48 hrs by SRB assay; type: functional; conditions: SF-539, 48 h; outline: as §1
[16] = Cytotoxicity against human SNB19 cells after 48 hrs by SRB assay; type: functional; conditions: SNB-19, 48 h; outline: as §1
[17] = Cytotoxicity against human SNB75 cells after 48 hrs by SRB assay; type: functional; conditions: SNB-75, 48 h; outline: as §1
U-251 = experiment: Cytotoxicity against human U251 cells after 48 hrs by SRB assay; type: functional; conditions: U-251, 48 h; outline: as §2
[18] = Cytotoxicity against human LOXIMVI cells after 48 hrs by SRB assay; type: functional; conditions: LOX IMVI; outline: as §1
M14 = experiment: Cytotoxicity against human M14 cells after 48 hrs by SRB assay; type: functional; conditions: M14, 48 h; outline: as §1
MDA-MB-435 = experiment: Cytotoxicity against human MDA-MB-435 cells after 48 hrs by SRB assay; type: functional; conditions: MDA-MB-435, 48 h; outline: as §1
SK-MEL-2 = experiment: Cytotoxicity against human SK-MEL-2 cells after 48 hrs by SRB assay; type: functional; conditions: SK-MEL-2, 48 h; outline: as §1
SK-MEL-5 = experiment: Cytotoxicity against human SK-MEL-5 cells after 48 hrs by SRB assay; type: functional; conditions: SK-MEL-5, 48 h; outline: as §1
[19] = Cytotoxicity against human UACC257 cells after 48 hrs by SRB assay; type: functional; conditions: UACC-257, 48 h; outline: as §2
[20] = Cytotoxicity against human UACC62 cells after 48 hrs by SRB assay; type: functional; conditions: UACC-62, 48 h; outline: as §2
[21] = Cytotoxicity against human OVCAR3 cells after 48 hrs by SRB assay; type: functional; conditions: OVCAR-3, 48 h; outline: as §1
[22] = Cytotoxicity against human OVCAR4 cells after 48 hrs by SRB assay; type: functional; conditions: OVCAR-4, 48 h; outline: as §1
[23] = Cytotoxicity against human OVCAR5 cells after 48 hrs by SRB assay; type: functional; conditions: OVCAR-5, 48 h; outline: as §1
[24] = Cytotoxicity against human OVCAR8 cells after 48 hrs by SRB assay; type: functional; conditions: OVCAR-8, 48 h; outline: as §1
[25] = Cytotoxicity against human NCI-ADR-RES cells after 48 hrs by SRB assay; type: functional; outline: as §1
[26] = Cytotoxicity against human SKOV3 cells after 48 hrs by SRB assay; type: functional; conditions: SK-OV-3, 48 h; outline: as §1
786-0 = experiment: Cytotoxicity against human 786-0 cells after 48 hrs by SRB assay; type: functional; conditions: 786-0, 48 h; outline: as §1
A498 = experiment: Cytotoxicity against human A498 cells after 48 hrs by SRB assay; type: functional; conditions: A498, 48 h; outline: as §1
ACHN = experiment: Cytotoxicity against human ACHN cells after 48 hrs by SRB assay; type: functional; outline: as §1
[27] = Cytotoxicity against human Caki1 cells after 48 hrs by SRB assay; type: functional; conditions: CAKI-1, 48 h; outline: as §1
[28] = Cytotoxicity against human RXF393 cells after 48 hrs by SRB assay; type: functional; conditions: RXF 393, 48 h; outline: as §1
SN12C = experiment: Cytotoxicity against human SN12C cells after 48 hrs by SRB assay; type: functional; outline: as §1
[29] = Cytotoxicity against human TK10 cells after 48 hrs by SRB assay; type: functional; conditions: TK-10, 48 h; outline: as §2
[30] = Cytotoxicity against human UO31 cells after 48 hrs by SRB assay; type: functional; conditions: UO-31, 48 h; outline: as §2
[31] = Cytotoxicity against human PC3 cells after 48 hrs by SRB assay; type: functional; conditions: PC-3, 48 h; outline: as §1

Q: What does the source list for `COc1cc(OC)cc(-c2n[nH]nc2-c2c[nH]c3ccccc23)c1`?
A: GI50 [1]: 75 nM; GI50 (MCF7): 29 nM; GI50 (MDA-MB-231): 76 nM; GI50 [2]: 31 nM; GI50 [3]: 17 nM; GI50 (T47D): 44 nM; GI50 (MDA-MB-468): 37 nM; IC50 (Tubulin): 13.5 µM; GI50 (CCRF-CEM): 37 nM; GI50 [4]: 33 nM; GI50 (K562): 31 nM; GI50 [5]: 63 nM; GI50 [6]: 53 nM; GI50 (SR): 47 nM; GI50 (A549): 88 nM; GI50 [7]: 29 nM; GI50 (NCI-H226): 75 nM; GI50 (NCI-H23): 124 nM; GI50 (NCI-H460): 38 nM; GI50 (NCI-H522): 13 nM; GI50 [8]: 35 nM; GI50 [9]: 251 nM; GI50 [10]: 31 nM; GI50 [11]: 31 nM; GI50 (HT-29): 31 nM; GI50 (KM12): 45 nM; GI50 [12]: 35 nM; GI50 [13]: 67 nM; GI50 [14]: 26 nM; GI50 [15]: 24 nM; GI50 [16]: 56 nM; GI50 [17]: 25 nM; GI50 (U-251): 54 nM; GI50 [18]: 55 nM; GI50 (M14): 31 nM; GI50 (MDA-MB-435): 10 nM; GI50 (SK-MEL-2): 31 nM; GI50 (SK-MEL-5): 34 nM; GI50 [19]: > 100 µM; GI50 [20]: 34 nM; GI50 [21]: 28 nM; GI50 [22]: 2670 nM; GI50 [23]: 416 nM; GI50 [24]: 70 nM; GI50 [25]: 30 nM; GI50 [26]: 34 nM; GI50 (786-0): 30 nM; GI50 (A498): 33 nM; GI50 (ACHN): 45 nM; GI50 [27]: 38 nM; GI50 [28]: 52 nM; GI50 (SN12C): 69 nM; GI50 [29]: 83 nM; GI50 [30]: 62 nM; GI50 [31]: 38 nM
